One compound from ChEMBL document CHEMBL1687687, “Identification of a New Series of STAT3 Inhibitors by Virtual Screening” (ACS Med Chem Lett, 2010) can be followed below.

Molecules are shown by their SMILES. Calls of active or inactive are those of the source. The calls are words filed in the database; no cut-off is given here.

For assay [1], the target named is T1, Signal transducer and activator of transcription 3 (Homo sapiens, UniProt P40763). The assay can be described thus: Inhibition of STAT3 dimerization transfected in HEK293 cells at 50 uM after 24 hrs followed by 1 hr stimulation with 50 ng/ml IL-6 by FRET assay. The format is cell-based. In outline: (§1)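 Cell-based FRET dimerization read-out in HEK293 cells co-expressing STAT3-CFP and STAT3-YFP. Cells were pretreated with compound before IL-6 stimulation, and the FRET signal from the STAT3–STAT3 interaction was measured. Values are given as percent inhibition of the signal.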
T1 sequence (P40763 whole entry): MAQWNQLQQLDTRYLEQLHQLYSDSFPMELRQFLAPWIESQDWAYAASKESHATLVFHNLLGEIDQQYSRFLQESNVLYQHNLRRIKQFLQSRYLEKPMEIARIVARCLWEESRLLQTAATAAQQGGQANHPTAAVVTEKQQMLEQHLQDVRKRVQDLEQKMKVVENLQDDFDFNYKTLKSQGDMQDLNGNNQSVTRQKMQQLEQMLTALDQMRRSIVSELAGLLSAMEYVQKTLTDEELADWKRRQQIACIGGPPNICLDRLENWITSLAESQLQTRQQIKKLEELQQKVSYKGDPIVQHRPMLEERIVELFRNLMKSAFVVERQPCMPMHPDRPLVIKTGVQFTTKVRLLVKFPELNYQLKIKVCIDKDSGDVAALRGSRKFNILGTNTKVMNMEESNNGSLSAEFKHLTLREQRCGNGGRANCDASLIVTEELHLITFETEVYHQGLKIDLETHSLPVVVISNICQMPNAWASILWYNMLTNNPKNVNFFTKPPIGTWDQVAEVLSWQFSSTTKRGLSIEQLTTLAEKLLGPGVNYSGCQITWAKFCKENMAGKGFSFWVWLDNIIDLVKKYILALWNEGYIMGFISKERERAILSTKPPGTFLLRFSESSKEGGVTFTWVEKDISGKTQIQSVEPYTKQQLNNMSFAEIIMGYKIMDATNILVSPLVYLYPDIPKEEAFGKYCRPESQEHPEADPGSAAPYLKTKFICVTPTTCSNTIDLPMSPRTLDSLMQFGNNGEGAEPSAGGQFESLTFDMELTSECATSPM

The target of assay [2] is T1, Signal transducer and activator of transcription 3. Description: Inhibition of STAT3 dimerization transfected in HEK293 cells at 100 uM after 24 hrs followed by 1 hr stimulation with 50 ng/ml IL-6 by FRET assay. It is filed as cell-based. Conditions: 10 uM, in the assay text read “at 10 uM” for “at 100 uM”. In outline: as §1
For assay [3] the target is unchanged. Description: Inhibition of STAT3 in human MDA-MB-468 cells assessed as reduction in c-myc expression at 20 uM by Western blotting. The format is cell-based. The method, boiled down:
(§2)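 MDA-MB-468 breast cancer cells were treated with compound at a series of concentrations. Cell lysates were analysed by Western blotting for c-myc, cyclin D1 and survivin, with STAT3 Tyr705 phosphorylation probed alongside.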
(A western blot detects proteins with antibodies after separation by electrophoresis.)

Assay [4] shares this target. Description: Inhibition of STAT3 in human MDA-MB-468 cells assessed as reduction in cyclin D1 expression at 20 uM by Western blotting. It is filed as cell-based. The method, boiled down: as §2
Assay [5] has the same target. The assay can be described thus: Inhibition of STAT3 in human MDA-MB-468 cells assessed as reduction in cyclin D1 expression at 50 uM by Western blotting. It is filed as cell-based. The method, boiled down:
as §2

Assay [6] shares this target. The assay can be described thus: Inhibition of STAT3 in human MDA-MB-468 cells assessed as reduction in survivin expression at 20 uM by Western blotting. The format is cell-based. In outline: as §2
For assay [7] the target is unchanged. Description: Inhibition of STAT3 in human MDA-MB-468 cells assessed as reduction in survivin expression at 50 uM by Western blotting. It is filed as cell-based. In outline:
as §2

For assay [8] the target is unchanged. The assay can be described thus: Inhibition of STAT3 DNA binding activity in IL-6 stimulated human MDA-MB-468 cells at 50 uM by transcription factor ELISA. It is filed as cell-based. In general terms: An ELISA detects its analyte on a solid surface through an enzyme-linked reagent.
Assay [9] has as its target T2, Signal transducer and activator of transcription 1-alpha/beta (Homo sapiens) (UniProt P42224).
T2 sequence (whole entry): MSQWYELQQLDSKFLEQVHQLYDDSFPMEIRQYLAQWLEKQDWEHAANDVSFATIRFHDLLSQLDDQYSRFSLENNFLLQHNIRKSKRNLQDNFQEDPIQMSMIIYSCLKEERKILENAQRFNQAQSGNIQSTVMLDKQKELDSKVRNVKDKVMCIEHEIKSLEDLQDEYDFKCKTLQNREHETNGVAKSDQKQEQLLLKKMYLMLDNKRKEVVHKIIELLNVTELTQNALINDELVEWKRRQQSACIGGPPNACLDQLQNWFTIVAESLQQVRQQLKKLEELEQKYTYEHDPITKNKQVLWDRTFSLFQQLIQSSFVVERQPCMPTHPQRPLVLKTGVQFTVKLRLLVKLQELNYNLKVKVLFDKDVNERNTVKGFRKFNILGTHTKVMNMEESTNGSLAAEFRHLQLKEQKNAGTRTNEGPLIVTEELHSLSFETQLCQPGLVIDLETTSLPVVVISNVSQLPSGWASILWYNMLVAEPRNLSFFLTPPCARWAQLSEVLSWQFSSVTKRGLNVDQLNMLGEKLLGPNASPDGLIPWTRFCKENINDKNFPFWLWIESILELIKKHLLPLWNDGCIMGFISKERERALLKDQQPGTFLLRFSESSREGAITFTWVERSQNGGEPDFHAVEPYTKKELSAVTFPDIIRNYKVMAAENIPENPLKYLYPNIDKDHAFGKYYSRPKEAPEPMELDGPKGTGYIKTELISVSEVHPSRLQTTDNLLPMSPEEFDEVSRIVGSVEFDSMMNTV
The assay can be described thus: Inhibition of STAT1 DNA binding activity in IL-6 stimulated human MDA-MB-468 cells at 50 uM by transcription factor ELISA. The format is cell-based.

For assay [10], the system named is SCC-3. The assay can be described thus: Antitumor activity against human SCC-3 cells xenografted in BALB/cA-v/v nude mouse assessed as decrease in tumor volume at 160 mg/kg, po QD for 4 days measured on 4th day relative to control. The format is functional. Also noted: scale not given: the % may be the effect or the level left. In outline: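 Human SCC-3 lymphoma cells implanted subcutaneously in nude mice. Compound given by oral gavage at 160 mg/kg once daily for 4 days. Tumour growth was assessed on day 4 against untreated controls, with significance taken at p < 0.05. Body weight and signs of toxicity were monitored over the same period.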

In the case of `O=C(Nc1nnc(-c2ccco2)o1)c1cc(-c2ccccc2)nc2ccccc12`, the inhibition (usually the change of the read-out against control, counted positive when it falls) was 62% in assay [1] and 9% in assay [2]. Also, the inhibition entry in assay [3], in assay [4], in assay [5], in [6], in assay [7] and in assay [8] was “Active” each time. Also, the inhibition entry in [9] is “inactive”. The Activity in assay [10] amounted to 40%.
